Measurements taken from ChEMBL document CHEMBL1138325, “Design, synthesis, in vitro, and in vivo characterization of phenylpiperazines and pyridinylpiperazines as potent and selective antagonists of the melanocortin-4 receptor” (J Med Chem, 2007).
The source made the active and inactive calls. The calls are words filed in the database; no cut-off is given here.

Tests used:
Melanocortin receptor 4 = Melanocortin receptor 4 (Homo sapiens, UniProt P32245); test: Displacement of [125I]NDPMSH from human MC4R expressed in HEK293 cells; assay type: cell-based
[1] = Distribution coefficient, log D by shake flask method; assay type: physicochemical; conditions: octanol/water
Outline: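 LogD measured by the shake-flask method; described elsewhere in the paper as lipophilicity at pH 7.4.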

[2] = Clearance in CD1 mouse at 5 mg/kg, iv; assay type: ADME, organism-based; design: dose 5 mg/kg, route intravenous; conditions: in vivo
Outline: (§1)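 CD-1 mice, three animals, dosed i.v. at 5 mg/kg and by oral gavage at 10 mg/kg. Plasma CL, Vd, t1/2, Cmax, Tmax, oral AUC and F% were derived. Brain concentrations and brain/plasma ratios at 1 and 4 h were taken from the i.v. dosing.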

[3] = Volume of distribution in CD1 mouse at 5 mg/kg, iv; assay type: ADME, organism-based; design: dose 5 mg/kg, route intravenous; conditions: in vivo
Outline: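 CD-1 mice, three animals per route; single i.v. dose at 5 mg/kg and oral gavage at 10 mg/kg. Plasma PK parameters derived; brain concentrations and brain/plasma ratios taken from the i.v. dosing at 1 and 4 h.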

[4] = AUC in CD1 mouse at 10 mg/kg, po; assay type: ADME, organism-based; design: dose 10 mg/kg, route oral; conditions: plasma; outline: as §1
[5] = Bioavailability in CD1 mouse at 10 mg/kg, po; assay type: ADME, organism-based; conditions: in vivo; outline: as §1
[6] = Clearance in Sprague-Dawley rat at 5 mg/kg, iv and 10 mg/kg, po; assay type: ADME, organism-based; conditions: in vivo
[7] = Drug level in Sprague-Dawley rat brain at 10 mg/kg, po after 4 hrs; assay type: ADME, organism-based; design: dose 10 mg/kg, route oral; conditions: read-out: Drug uptake
[8] = Ratio of drug level in brain to plasma in Sprague-Dawley rat at 10 mg/kg, po after 1 hr; assay type: ADME, organism-based; design: dose 10 mg/kg, route oral; conditions: brain and plasma, read-out: BPR
Outline: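 Sprague–Dawley rats, three animals per route; i.v. dose 5 mg/kg and oral 10 mg/kg. Brain concentrations and brain/plasma ratios taken from the oral dosing at 1 and 4 h post-dose.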

[9] = Clearance in dog at 5 mg/kg, iv; assay type: ADME, organism-based, Canis lupus familiaris; design: dose 5 mg/kg, route intravenous; conditions: in vivo
[10] = Volume of distribution in dog at 5 mg/kg, iv; assay type: ADME, organism-based, Canis lupus familiaris; design: dose 5 mg/kg, route intravenous; conditions: in vivo
[11] = Cmax in dog at 10 mg/kg, po; assay type: ADME, organism-based, Canis lupus familiaris; design: dose 10 mg/kg, route oral; conditions: in vivo
[12] = Tmax in dog at 10 mg/kg, po; assay type: ADME, organism-based, Canis lupus familiaris; design: dose 10 mg/kg, route oral; conditions: in vivo
[13] = AUC in dog at 10 mg/kg, po; assay type: ADME, organism-based, Canis lupus familiaris; design: dose 10 mg/kg, route oral; conditions: plasma
[14] = Bioavailability in dog at 10 mg/kg, po; assay type: ADME, organism-based, Canis lupus familiaris; conditions: in vivo
[15] = Half life in monkey at 5 mg/kg, iv; assay type: ADME, organism-based, Macaca mulatta; design: dose 5 mg/kg, route intravenous; conditions: rhesus monkey, in vivo
[16] = AUC in monkey at 5 mg/kg, iv; assay type: ADME, organism-based, Macaca mulatta; design: dose 5 mg/kg, route intravenous; conditions: rhesus monkey, plasma
Mus musculus = test: Increase in body weight in Lewis lung carcinoma bearing C57BL/6J mouse at 3 mg/kg, ip bid after 4 days; assay type: functional, organism-based; design: dose 3 mg/kg
Outline: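 Male C57BL/6J mice inoculated with Lewis lung carcinoma cells. From day 11 after inoculation, mice were dosed i.p. twice daily at 3 or 9 mg/kg for 4 days and compared with vehicle-treated tumor-bearing controls. Food intake and body weight were recorded; lean body mass was measured by DEXA.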

[17] = Tmax in CD1 mouse at 10 mg/kg, ip; assay type: ADME, organism-based; design: dose 10 mg/kg, route intraperitoneal; conditions: in vivo
[18] = molecular target: T1, Growth hormone secretagogue receptor type 1 (Homo sapiens, UniProt Q92847); test: Agonist activity at GHSR; assay type: functional
Cytochrome P450 2D6 = Cytochrome P450 2D6 (Homo sapiens, UniProt P10635); test: Inhibition of CYP2D6; assay type: ADME
[19] = molecular target: T1, Growth hormone secretagogue receptor type 1; test: Binding affinity to GHSR

T1 sequence (Q92847 whole entry): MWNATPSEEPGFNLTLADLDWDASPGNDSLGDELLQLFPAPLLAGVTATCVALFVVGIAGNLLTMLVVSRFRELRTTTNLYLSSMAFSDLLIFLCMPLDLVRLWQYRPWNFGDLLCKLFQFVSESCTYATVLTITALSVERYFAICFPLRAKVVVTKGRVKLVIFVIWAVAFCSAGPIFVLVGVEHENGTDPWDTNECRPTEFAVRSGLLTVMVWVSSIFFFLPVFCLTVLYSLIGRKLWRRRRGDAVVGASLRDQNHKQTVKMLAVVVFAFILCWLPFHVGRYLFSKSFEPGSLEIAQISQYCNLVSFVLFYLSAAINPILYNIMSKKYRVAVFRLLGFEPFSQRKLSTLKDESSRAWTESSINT
Sequence of Melanocortin receptor 4 (P32245 whole entry): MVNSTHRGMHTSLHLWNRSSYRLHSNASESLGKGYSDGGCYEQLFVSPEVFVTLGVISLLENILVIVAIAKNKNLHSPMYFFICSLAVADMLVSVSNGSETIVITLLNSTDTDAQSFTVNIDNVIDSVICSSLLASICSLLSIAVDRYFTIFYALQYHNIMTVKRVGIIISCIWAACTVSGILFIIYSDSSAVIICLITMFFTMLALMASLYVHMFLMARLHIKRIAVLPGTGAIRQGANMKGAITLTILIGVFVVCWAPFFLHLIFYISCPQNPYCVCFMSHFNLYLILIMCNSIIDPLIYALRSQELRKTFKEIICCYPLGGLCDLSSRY
Sequence of Cytochrome P450 2D6 (P10635 whole entry): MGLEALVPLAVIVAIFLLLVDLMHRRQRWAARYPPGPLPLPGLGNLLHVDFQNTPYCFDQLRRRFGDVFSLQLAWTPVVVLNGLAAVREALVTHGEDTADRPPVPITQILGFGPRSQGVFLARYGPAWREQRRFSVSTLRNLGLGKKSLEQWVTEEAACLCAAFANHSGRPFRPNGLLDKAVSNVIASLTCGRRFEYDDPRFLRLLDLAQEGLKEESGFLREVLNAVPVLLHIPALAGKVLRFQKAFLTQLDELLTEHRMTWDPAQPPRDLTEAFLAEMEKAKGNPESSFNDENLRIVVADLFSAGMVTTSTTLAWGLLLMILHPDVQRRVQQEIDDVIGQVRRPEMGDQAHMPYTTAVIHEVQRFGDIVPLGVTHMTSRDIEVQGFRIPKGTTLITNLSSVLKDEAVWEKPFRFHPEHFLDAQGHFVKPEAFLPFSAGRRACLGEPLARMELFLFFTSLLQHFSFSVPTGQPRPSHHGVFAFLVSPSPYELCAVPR

Q: Which results are given for `CC(C)C[C@H](NC(=O)CCN(C)C)c1cc(Cl)ccc1N1CCN(C(=O)[C@H](C)Cc2ccc(Cl)cc2)CC1`?
A: Ki (Melanocortin receptor 4): 3.4 nM; logD [1]: 3.9; clearance [2]: 36 mL/min/kg; Vd [3]: 11 L/kg; AUC [4]: 1160 ng·h/mL; bioavailability [5]: 23%; clearance [6]: 13 mL/min/kg; concentration at 4 h [7]: 27 ng/g; Kp at 1 h [8]: 0.1; clearance [9]: 29.4 mL/min/kg; Vd [10]: 11.8 L/kg; Cmax [11]: 142 ng/mL; Tmax [12]: 1 h; AUC [13]: 1480 ng·h/mL; bioavailability [14]: 29.4%; half-life [15]: 4.1 h; AUC [16]: 3700 ng·h/mL; Activity (Mus musculus): Active; Tmax [17]: 0.3 h; EC50 [18]: 720 nM; Intrinsic activity [18]: 47%; IC50 (Cytochrome P450 2D6): > 10000 nM; Ki [19]: 460 nM
